From ChEMBL document CHEMBL4706553, “Discovery of potent small molecule PROTACs targeting mutant EGFR” (Eur J Med Chem, 2020) come the findings set out here.

Activity calls are given as the source filed them.

Test [1] concerns von Hippel-Lindau disease tumor suppressor/Epidermal growth factor receptor (Homo sapiens), P00533+P40337 [UNDEFINED MUTATION]. In words: Protac activity at VHL/EGFR del19 mutant in human HCC827 cells assessed as induction of EGFR degradation at 33 nM incubated for 24 hrs measured following drug wash-out for 48 hrs by Western blot analysis. The class given is cell-based. The gist of the method: (§1)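 HCC827 cells (RPMI-1640, 10% heat-inactivated FBS, 1% sodium pyruvate, 1% glutamine, 37 °C, 5% CO₂) treated at 33 nM for 24 h. Medium then replaced with compound-free medium, and protein harvested at the stated times. EGFR read by Western blot; n = 2.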
(In general: Immunoblotting shows a protein as a band on a membrane.)

Another test relates to A-431. In words: Antiproliferative activity against human A431 cells expressing wild type EGFR assessed as cell growth inhibition measured after 72 hrs by MTT assay. Type of test: functional, cell-based. Conditions: A-431, 72 h. The gist of the method: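 Cells were seeded at 3000–8000/well and allowed 24 h, then exposed to serial compound concentrations for 72 h. MTT (5 mg/mL stock in PBS) was added for 4 h, supernatant removed and DMSO added. IC50, defined as 50% growth inhibition, was derived by nonlinear regression (log inhibitor vs response).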
For orientation: Tetrazolium assays rely on reduction of a dye to a coloured formazan, in cell work by metabolically active cells.

For test [2], the system named is von Hippel-Lindau disease tumor suppressor/Epidermal growth factor receptor (Homo sapiens), P00533+P40337 [UNDEFINED MUTATION]. In words: Protac activity at VHL/EGFR del19 mutant in human HCC827 cells assessed as induction of EGFR degradation at 33 nM incubated for 24 hrs measured following drug wash-out for 24 hrs by Western blot analysis. The class given is cell-based. The gist of the method: as §1

For test [3] the test system is unchanged. The test is described as follows: Protac activity at VHL/EGFR del19 mutant in human HCC827 cells assessed as induction of EGFR degradation by measuring reduction in Akt phosphorylation at 3 nM incubated for 48 hrs by Western blot analysis. The class given is cell-based. The gist of the method: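 HCC827 or H1975 cells treated at the stated concentrations for 48 h. Lysates probed by Western blot for EGFR, P-EGFR, Akt and P-Akt (each 1:1000); n = 2.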

For test [4] the test system is unchanged. In words: Protac activity at VHL/EGFR del19 mutant in human HCC827 cells assessed as maximal induction of EGFR degradation at 33 nM measured after 48 hrs by Western blot analysis. The class given is cell-based. The gist of the method: (§2)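 HCC827 cells seeded at 0.5–1 × 10⁶ per well, then treated at the stated concentrations for 48 h. EGFR by Western blot; n = 3. DC₅₀ (concentration giving 50% EGFR loss) by nonlinear regression, log(inhibitor) vs response.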

The subject of test [5] is NCI-H1975. In words: Inhibition of colony formation in human NCI-H1975 cells at 100 nM incubated for 15 days by crystal violet staining based analysis. Conditions: time 15.0 day. Type of test: functional, cell-based. The gist of the method:
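Colony formation: 200 cells per well were seeded and incubated 24 h, then kept with compound for 15 days. After three PBS washes, cells were fixed in cold 75% ethanol and stained with 0.1% crystal violet in water for 1 h. Colonies were counted.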

The subject of test [6] is von Hippel-Lindau disease tumor suppressor/Epidermal growth factor receptor (Homo sapiens), P00533+P40337 [UNDEFINED MUTATION]. The test is described as follows: Protac activity at VHL/EGFR del19 mutant in human HCC827 cells assessed as induction of EGFR degradation at 0.033 uM pretreated with ubiquitination inhibitor, MLN4924 for 2 hrs followed by incubation with compound for 24 hrs by Western blot analysis. The class given is cell-based.

The test system of test [7] is von Hippel-Lindau disease tumor suppressor/Epidermal growth factor receptor (Homo sapiens), P00533+P40337 [L858R,T790M]. The test is described as follows: Protac activity at VHL/EGFR L858R/T790M mutant in human H1975 cells assessed as induction of degradation of EGFR at 333 nM incubated for 48 hrs measured after compound wash-out for 48 hrs by Western blot analysis. Type of test: cell-based. The settings on record: NCI-H1975. In short, it runs like this:
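H1975 cells (RPMI-1640, 10% heat-inactivated FBS) exposed to 333 nM for 48 h. Medium then replaced with compound-free medium, and lysates collected at the stated times. EGFR read by Western blot; n = 2.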

For test [8], the system named is HCC827. In words: Induction of apoptosis in human HCC827 cells assessed as apoptotic cells at 10 nM measured after 48 hrs by AnnexinV-FITC/propidium iodide staining based flow cytometry analysis relative to control. The class given is functional. The gist of the method:
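To measure apoptosis, cells were seeded at 0.5–1 × 10⁶ per well, grown 24 h, then treated for 48 h. Collected cells were stained with an Annexin V-FITC apoptosis detection kit following its instructions, and apoptosis rate was read by flow cytometry. n = 2.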

Test [9] relates to HCC827. In words: Antiproliferative activity against human HCC827 cells expressing EGFR del19 mutant assessed as cell growth inhibition measured after 72 hrs by MTT assay. The class given is functional, cell-based. The settings on record: HCC827, 72 h. In short, it runs like this: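 HCC827 cells were kept in RPMI-1640 with 10% heat-inactivated FBS, 1% sodium pyruvate, 1% glutamine and 1% penicillin-streptomycin at 37 °C and 5% CO₂, seeded at 3000–8000/well and rested 24 h. Compounds were applied as a concentration series for 72 h. MTT (5 mg/mL stock in PBS) was given for 4 h, then medium was removed and DMSO added. IC50 came from nonlinear regression (log inhibitor vs response).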

For test [10], the system named is NCI-H1975. In words: Antiproliferative activity against human H1975 cells expressing EGFR L858R/T790M mutant assessed as cell growth inhibition measured after 72 hrs by MTT assay. Conditions: NCI-H1975, 72 h. The class given is functional, cell-based. In short, it runs like this:
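MTT assay on H1975 cells grown in RPMI-1640 with 10% heat-inactivated FBS and 1% penicillin-streptomycin at 37 °C and 5% CO₂. Cells were seeded at 3000–8000 per well and left 24 h, then exposed to a concentration series for 72 h. MTT (5 mg/mL stock in PBS) was added for 4 h, supernatant removed and formazan dissolved in DMSO. IC50 was fitted by nonlinear regression (log inhibitor vs response).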

Test [11] relates to von Hippel-Lindau disease tumor suppressor/Epidermal growth factor receptor (Homo sapiens), P00533+P40337 [L858R,T790M]. The test is described as follows: Protac activity at VHL/EGFR L858R/T790M mutant in human H1975 cells assessed as induction of degradation of EGFR at 100 to 333 nM precultured in medium without FBS followed by incubation with compound for 16 hrs by Western blot analysis. The class given is cell-based. Conditions: NCI-H1975, dose 100-333 nM. The gist of the method: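 HCC827 or H1975 cells precultured 8 h in medium with or without FBS, then treated at the stated concentrations for 16 h. EGFR protein by Western blot; n = 3.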

For test [12], the system named is HCC827. The test is described as follows: Effect on Akt protein expression in human HCC827 cells at 0.003 to 0.33 uM incubated for 48 hrs by Western blot analysis. The class given is functional, cell-based. Conditions: dose 0.003-0.33 µM.
Test [13] relates to von Hippel-Lindau disease tumor suppressor/Epidermal growth factor receptor (Homo sapiens), P00533+P40337 [UNDEFINED MUTATION]. In words: Protac activity at VHL/EGFR del19 mutant in human HCC827 cells assessed as induction of EGFR degradation at 333 nM measured after 24 hrs by Western blot analysis. The class given is cell-based. The gist of the method: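 HCC827 cells seeded at 0.5–1 × 10⁶ per well, grown 24 h, then treated at the stated concentrations for 24 h. EGFR^del19 level by Western blot with anti-EGFR antibody and β-actin loading control.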

The target of test [14] is von Hippel-Lindau disease tumor suppressor/Epidermal growth factor receptor (Homo sapiens, UniProt P00533+P40337). In words: Protac activity at VHL/EGFR del19 mutant in human HCC827 cells assessed as induction of EGFR degradation measured after 48 hrs by Western blot analysis. The class given is cell-based. The gist of the method:
as §2

Test [15] has as its system von Hippel-Lindau disease tumor suppressor/Epidermal growth factor receptor (Homo sapiens), P00533+P40337 [UNDEFINED MUTATION]. In words: Protac activity at VHL/EGFR del19 mutant in human HCC827 cells assessed as induction of EGFR degradation at 0.033 uM pretreated with proteasome inhibitor, MG132 for 2 hrs followed by incubation with compound for 24 hrs by Western blot analysis. The class given is cell-based.

For test [16] the test system is unchanged. The test is described as follows: Protac activity at VHL/EGFR del19 mutant in human HCC827 cells assessed as induction of EGFR degradation at 0.033 uM pretreated with autophagy inhibitor, chloroquine for 2 hrs followed by incubation with compound for 24 hrs by Western blot analysis. The class given is cell-based.

The IC50 is the concentration that inhibits the measured activity by half. By DC50 is commonly meant the concentration at which degradation of the target reaches its halfway point. For `Cc1ncsc1-c1ccc(CNC(=O)[C@@H]2C[C@@H](O)CN2C(=O)[C@@H](NC(=O)CCCCCCN2CCN(c3ccc(Nc4ncc5nc(Nc6ccccc6)n(C6CCCC6)c5n4)cc3)CC2)C(C)(C)C)cc1`, the outcome (in [1]; in test [6]; with HCC827 [12]; in test [13]; in test [16]) was inactive. The results for the IC50 in the test on A-431, in the test on HCC827 [9] and with NCI-H1975 [10] were 245 nM, 0.83 nM and 203 nM, respectively. In addition, the result in test [2], in test [3], in [7], in [11] and in test [15] was Active. For the same compound, in test [4], the Emax stood at 80.4%. For the same compound, the inhibition result in the test on NCI-H1975 [5] is “Active”. In addition, the Activity in the test on HCC827 [8] is given as 31.07%. Further, the DC50 in test [14] was 0.51 nM.
